Data from the EternaBench riboswitch data.

System: MS2 coat protein
Assay: apparent Kd, MS2 coat protein; higher = weaker binding; RNA-MaP array; FMN 200 µM where present
How it was run: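 Green signal was scaled to red-channel RNA signal and control-cluster median Fmax, and the apparent Kd was taken as the median of filtered per-cluster binding-curve fits. The binding series used SNAP-549-labelled MS2 coat protein from 0.7 or 1.5 nM, doubling to 3 µM, on designs transcribed by stalled E. coli RNA polymerase on Illumina sequencing-chip clusters. Each series ran without and then with constant ligand in 100 mM Tris-HCl pH 7.5, 80 mM KCl, 4 mM MgCl2, BSA, DTT, yeast tRNA and Tween-20.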

[1] = designed as: OFF switch for flavin mononucleotide, no ligand
[2] = ligand present: flavin mononucleotide, designed as: OFF switch for flavin mononucleotide
[3] = designed as: ON switch for flavin mononucleotide, no ligand
[4] = ligand present: flavin mononucleotide, designed as: ON switch for flavin mononucleotide

Row | Sequence | apparent Kd [1] | apparent Kd [2] | apparent Kd [3] | apparent Kd [4]
1 | AGAAAUUAGUGAGGAUAUGCAUAAUUUGUAGCUGCAGAAGGCACGGACCACAAGACAUGAGGAUCACCCAUGUGGUAUUUAGAU | 26.8 nM | 28 nM | – | –
2 | AAACUGUGAGGAUAUGGUGAGUAGUGCCUGAGCGCUGCUCACCAGAAGGCACAUGAGGAUCACCCAUGUAUAAC | 24.8 nM | 62.1 nM | – | –
3 | GAUCAACAUGAGGAUCACCCAUGUGAGGAUAUGAUACUAUGUACUUCGGUACAUAGUAUCAGAAGGCACAUAAA | 67.9 nM | 218 nM | – | –
4 | UCUCGGAGCAGAGGAUAUUACAUGAGGAUCACCCAUGUAUGAACCAAUAGCUGGAAACAGCAAUGUAAGAAGGCUGCUCCGACA | 12.4 nM | 169 nM | – | –
5 | CGGAGCAUCGAGAAGGGCACAUGGACAACUAAACAUGAGGAUCACCCAUGUGCAGGAUAUCGAAAAUCAUGUGGCCUUGGCCGU | 15.9 nM | 155 nM | – | –
6 | UAUUAGUAAGGAUAUGAGACGUAGGACUUCGGUCCUACGUCUCAGAAGGUACAUGAGGAUCACCCAUGUUUAUU | 17.1 nM | 26.1 nM | – | –
7 | CACGUCCUCACAGGAUAUGCUGGACUUUGUCCAGCAGAAGGGUGAAAACAUGAGGAUCACCCAUGUAGGACGUGUAUAUUUAAU | – | – | 1020 nM | 125 nM
8 | UUUGAAUAGGUAGGAUAUACAUACAUUCCUACAUUACUAACAUGAGGAUCACCCAUGUAUACAUUGUAGAAGGACCAGAUUGAU | 26.1 nM | 23.9 nM | – | –
9 | CGAUAUGAUGCAGGAUAUCUAUCUUGAAUGAGGAGAGAAGGGCAUAGGGAGACAUAAGCCUUAUUACAUGAGGAUCACCCAUGU | 12.9 nM | 12 nM | – | –
10 | UGGUACUAGGGAGGAUAUGGGAAGAUACAUGAGGAUCACCCAUGUUUAAGAAUGCCGAGAGGCAACUAGAAGGCCCUCGUACCU | – | – | 432 nM | 20.1 nM
11 | UUUACAUGAGGAUCACCCAUGUCUUGAAAGAUUAGUUCUGGUGAGGAUAUACAUGAUAAAGAAUUGUAGAAGGCACUGGGUACA | – | – | 113 nM | 33.1 nM
12 | GUAUAUAUUACAUGAGGAUCACCCAUGUCAGAACGGGUAAUCAGAAGGUAGUAUUAGAGAAAGAUUAAGGAUAUGAUUAUAUAC | – | – | 231 nM | 81.1 nM
13 | ACGGUUUACCAGAAGGACAUGAGGAUCACCCAUGUAGGAUAUGGGAAGUUGGUCUCCUUCAAAUAAGGCCCUCAGAGCUUCAAA | – | – | 446 nM | 31.2 nM
14 | UAUAACUUACAGAAGGGUAUUGUGGUGCAUUAUUAGUAGGAAAUACUAUACAGGAUAUGUAAUACAUGAGGAUCACCCAUGUUC | – | – | 22.3 nM | 14.9 nM
15 | AAUUAUUUUUGAGGAUAUCGUGGUGAAACACCACGAGAAGGCAAGAUACACAUGAGGAUCACCCAUGUGAGCCUGAUGCUUAUG | 16.9 nM | 21.4 nM | – | –
16 | GCCAGAGCAGGAUAUUCAAUAAUUCACAUGAGGAUCACCCAUGUCCAGCGAAAGCUGGAAGGAGAAGGGCUCUGGC | 16.3 nM | 13.7 nM | – | –
17 | AUCAGCUCGUCAGGAUAUACGUCACUGCGUCAGCAGUGUGGUAAGAUCACAUGAGGAUCACCCAUGUAGAAGGGAGGAGCUGAU | 15 nM | 438 nM | – | –
18 | UGGUACUAGGGAGGAUAUGGGAAGAUACAUGAGGAUCACCCAUGUUUAAGAAUGCCGAGAGGCAACUAGAAGGCCCUAGAACCU | – | – | 406 nM | 19.7 nM
19 | GUAGGGUCAGGAUAUACUGGCUGAGGGAUGUAUUGUAGUUGGUAGAAGGGACAUGAGGAUCACCCAUGUAAGAA | 36 nM | 26.1 nM | – | –
20 | CGAUAGGACAGAGGAUAUACACAUGAGGAUCACCCAUGUGAUUACAACGCGAAAGCUCCAAACAUGUAGAAGGCUGUCCUAUCG | 18.1 nM | 21.1 nM | – | –
21 | GCACGAGACUAAGGAUAUGGAGUGUCUACAUUAAACAUGAGGAUCACCCAUGUAGAGAGUACGAUUCAGAAGGUAGAGACGUGC | – | – | 48.6 nM | 22.1 nM
22 | CCCGCCAUACAGAAGGGAAACAUGAGGAUCAGCCGCGACAUGAGGAUCACCCAUGUUUACCUAUUUCAGGAUAUGUACACUCCC | – | – | 470 nM | 225 nM
23 | AGUCGGAGCAGAGGAUAUACAUGAGGAUCACCCAUGUAAUAAAGUGAAGCCUGGUAACAGGCAAUGUAGAAGGCUGCUCCGACA | 11.3 nM | 77.7 nM | – | –
24 | GUCUUCCUAGGAUAUACAUGAGGAUCACCCAUGUACAGUUUCGUCAAAGGAUAAUCGCGUAGAAGGAGGUGGAU | 16.5 nM | 23.6 nM | – | –

Row | Sequence | apparent Kd [1] | apparent Kd [2] | apparent Kd [3] | apparent Kd [4]
25 | UAUGUUUUUGUGAGGAUAUACUUUGUUUGGUCGUAGUAGAAGGCACAUGAGGAUCACCCAUGUAGAUUUUUGGU | 22.8 nM | 40.4 nM | – | –
26 | AUAUAUAACUAAGGAUAUCUGUAUUUUGUUGAAACAUGAGGAUCACCCAUGUUCAUGAAAUUAUAGGAGAAGGUAGAUAUAUAU | – | – | 4.93 nM | 4.54 nM
27 | AUCCAGCGAGGAUAUACAUAGUUUUUUUCGUUUUGUCUCGAACAUGAGGAUCACCCAUGUAGAAGGUGCUUCAC | 72.5 nM | 67.2 nM | – | –
28 | CUGUAACAUGAGGAUCACCCAUGUCAGGAUAUCUAUCAUAGCAUCGAAAGAUGCGGGUAGAGAAGGGACUAUCC | 17 nM | 18.2 nM | – | –
29 | CUAUGCGGAAUAGGAUAUUCGCUCAUGAGGAUAGAAGAAGGGUUACAUGAGGAUCACCCAUGUAUGCACAUGAGGAUCCCUUAG | 134 nM | 150 nM | – | –
30 | UUUGGGAACUCUAUGGGCCGCUACAUGAGGAUCACCCAUGUGCAGGAUAUAGGUGUUACUACCGCCUAGAAGGGCACAGACUGA | 23.4 nM | 42.5 nM | – | –
31 | GGCUCCGCUCGAGGAUAUAGCUGCAUGUAGUGUCCUGAGGCACAUGAGGAUCACCCAUGUGUAGGCUAGAAGGCGACGGACGUU | 121 nM | 249 nM | – | –
32 | AUUAUACAUGAGGAUCACCCAUGUAAUUAAUCUAGUAAGAUCUAGGAUAUCAGCUCGAUUAGAGCUGAGAAGGAGAUCACAUGU | – | – | 52.9 nM | 22.2 nM
33 | GUGAUCUGAGUGAGGAUAUCCUUUAAGUAAUUGCAGGAGAAGGCACAUGAGGAUCACCCAUGUACAUCUUCGCG | 36.1 nM | 119 nM | – | –
34 | AAAAAACAUGAGGAUCACCCAUGUGAGGAUAUCCGAAAAAAAAAAAAAAAAAAAAAAAGGAGAAGGCGCAGCAA | 242 nM | 206 nM | – | –
35 | GAGGACUGUAAAUUAACUCAAAUACAUGAGGAUCACCCAUGUAAGGAUAUCGUCAGGAAUACUGACGAGAAGGUACAUCAGUCC | 14.4 nM | 20 nM | – | –
36 | GUAGCUAUCGGAGGAUAUUCAUACCGGAAACGGACAUGAGGAUCACCCAUGUGGCGAAAGCCUUGGGAGAAGGCAGAUAGCUAC | – | – | 693 nM | 28.6 nM
37 | AGGGUAUGAACAUGAGGAUCACCCAUGUACUAGGAAACGAAUGAGGAUAUCGAUAGCAAAGCUAUCGAGAAGGCAUGGGACCCU | – | – | 322 nM | 59.2 nM
38 | UCUCGAUGUGUAGGAUAUCUGAUUACUAUGACAAGAGAAGGGCACAUGAGGAUCACCCAUGUGGAGGACCACUGGUUCAGAUUA | 31.2 nM | 49.3 nM | – | –
39 | AAUAAUUAGUAAGGAUAUACUAGUGAUUAGCUUGUAGAAGGUACAGUCUUAUGUAUAAUAAAUUAACAUGAGGAUCACCCAUGU | – | – | 11.6 nM | 9.86 nM
40 | CUAUACAUAUCAGGAUAUCAUCGCGUGGAUUAACCCUGUGAUUACAUGAGGAUCACCCAUGUGCUUGAGAAGGGAUUACUAUUU | 33.7 nM | 152 nM | – | –
41 | ACUUGGUUACAGAAGGGCAUUUAUAAUUAUCAUUACUCAUCCUAUGUUUGCAGGAUAUGUUUAACAUGAGGAUCACCCAUGUAC | – | – | 171 nM | 97.6 nM
42 | AUCAAGUGAGGAUAUGAUUAUACAACAAACUAACAUCUACAUCAGAAGGCACAUGAGGAUCACCCAUGUUUGUC | 18.1 nM | 16.6 nM | – | –
43 | GAAUAUUCGUUGAACAUGAGGAUCACCCAUGUAACUUGACAUGAGGAUAUGGAUUCUAAUUGGAUCCAGAAGGCAUGAAUAUUC | – | – | 75.3 nM | 26.9 nM
44 | CGGCCGGGCCGAGGAUAUAAGUCUAGGACAUGAGGAUCACCCAUGUAUGUCUUAGAAGGCGGCCCGGCCAGCCUGUUACAGGCA | – | – | 31.2 nM | 5.85 nM
45 | UUCGGCGCAGGAUAUGCAGUUCUGUGUUGAAUCGGCGCGGGACAUGAGGAUCACCCAUGUAGAAGGGUGUUGGG | 374 nM | 239 nM | – | –
46 | GACUGACAUGAGGAUCACCCAUGUAUUCGAGCAUGAGGAUAUAUGACACGUCAUCGGCGGAUAGAAGGCAUGGUUG | – | – | 124 nM | 185 nM
47 | GUCUUACAUGAGGAUCACCCAUGUGAGGAUAUAUGUGGUGUUGAGAAAUUGGUGUUGUAUAGAAGGCGCGUGAU | 25.5 nM | 24.8 nM | – | –
48 | CUUUCGUGAGGAUAUGUGGCUUCGAUCGUGAGAUCGAGGAAACAGAAGGCACAUGAGGAUCACCCAUGUUCCUC | 35.9 nM | 421 nM | – | –
